Assay results: ChEMBL document CHEMBL1135980, “Novel angular benzophenazines: dual topoisomerase I and topoisomerase II inhibitors as potential anticancer agents” (J Med Chem, 2002)

Experiments:
NCI-H69 [1] = experiment: Cytotoxicity measured using the H69 parental (H69/P) human small cell lung carcinoma cell line; assay type: functional, cell-based
Outline: (§1)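 H69/P (parental) or H69/LX4 (P-glycoprotein-overexpressing) human SCLC cells; compound added, then 5-6 days incubation; proliferation read with Alamar Blue.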

NCI-H69 [2] = experiment: Rf is the resistance factor and is the ratio of the IC50 on the resistant cell line over the IC50 on the parental H69/P cell line; assay type: functional, Homo sapiens
Outline: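 Resistance factor computed as IC50 in H69/LX4 (Pgp-overexpressing) divided by IC50 in H69/P. Both IC50s come from a 5-6 day Alamar Blue proliferation assay.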

NCI-H69 [3] = experiment: Cytotoxicity measured using the drug resistant, P-glycoprotein (Pgp) expressing human small cell lung carcinoma cell line H69/LX4; assay type: functional, cell-based; outline: as §1

## CC(C)Oc1cccc2c1ccc1nc3cccc(C(=O)NCCN(C)C)c3nc12
NCI-H69 [1]
  IC50: 420 nM
NCI-H69 [2]
  Rf: 2.1
NCI-H69 [3]
  IC50: 874 nM

## COc1cccc2c1ccc1nc3cccc(C(=O)NC(C)CN(C)C)c3nc12 (stereo not drawn)
NCI-H69 [1]
  IC50: 30 nM
NCI-H69 [2]
  Rf: 1.4
NCI-H69 [3]
  IC50: 44 nM

## COc1cccc2c1ccc1nc3ccc(N)c(C(=O)NCCN(C)C)c3nc12
NCI-H69 [1]
  IC50: 34 nM
NCI-H69 [2]
  Rf: 0.85
NCI-H69 [3]
  IC50: 29 nM

## CCOC(=O)COc1cccc2c1ccc1nc3cccc(C(=O)NCCN(C)C)c3nc12
NCI-H69 [1]
  IC50: 587 nM
NCI-H69 [2]
  Rf: 0.9
NCI-H69 [3]
  IC50: 506 nM

## CN(C)CCNC(=O)c1cccc2nc3ccc4c(OCCO)cccc4c3nc12
NCI-H69 [1]
  IC50: 303 nM
NCI-H69 [2]
  Rf: 0.8
NCI-H69 [3]
  IC50: 235 nM

## CCN(CC)CCNC(=O)c1cccc2nc3ccc4c(OC)cccc4c3nc12
NCI-H69 [1]
  IC50: 412 nM
NCI-H69 [2]
  Rf: 2.4
NCI-H69 [3]
  IC50: 1000 nM

## COc1cccc2c1ccc1nc3cccc(C(=O)NCC(CN(C)C)N(C)C)c3nc12 (stereo not drawn)
NCI-H69 [1]
  IC50: 126 nM
NCI-H69 [2]
  Rf: 3.8
NCI-H69 [3]
  IC50: 480 nM

## COc1cccc2c1ccc1nc3ccc(O)c(C(=O)NCCN(C)C)c3nc12
NCI-H69 [1]
  IC50: 103 nM
NCI-H69 [2]
  Rf: 1
NCI-H69 [3]
  IC50: 107 nM

## CN(C)CCNC(=O)c1cccc2nc3ccc4c(CO)cccc4c3nc12
NCI-H69 [1]
  IC50: 117 nM
NCI-H69 [2]
  Rf: 3.6
NCI-H69 [3]
  IC50: 423 nM

## CN(C)CCNC(=O)c1cccc2nc3ccc4c(Cl)cccc4c3nc12
NCI-H69 [1]
  IC50: 117 nM
NCI-H69 [2]
  Rf: 1.4
NCI-H69 [3]
  IC50: 159 nM

## CN(C)CCNC(=O)c1cccc2nc3ccc4c(C(=O)O)cccc4c3nc12
NCI-H69 [1]
  IC50: > 5000 nM
NCI-H69 [3]
  IC50: > 5000 nM

## COc1cccc2c1ccc1nc3c(C)ccc(C(=O)NCCN(C)C)c3nc12
NCI-H69 [1]
  IC50: 87 nM
NCI-H69 [2]
  Rf: 1.9
NCI-H69 [3]
  IC50: 168 nM

## COc1cccc2c1ccc1nc3cccc(C(=O)NC(CN(C)C)C(=O)O)c3nc12 (stereo not drawn)
NCI-H69 [1]
  IC50: 211 nM
NCI-H69 [2]
  Rf: >23
NCI-H69 [3]
  IC50: > 5000 nM

## CN(C)CCNC(=O)c1cccc2nc3ccc4c(OCCN5CCOCC5)cccc4c3nc12
NCI-H69 [1]
  IC50: 99 nM
NCI-H69 [2]
  Rf: 2.4
NCI-H69 [3]
  IC50: 236 nM

## COc1cccc2c1ccc1nc3cccc(C(=O)NCCN(CCO)CCO)c3nc12
NCI-H69 [1]
  IC50: 614 nM
NCI-H69 [2]
  Rf: 5.5
NCI-H69 [3]
  IC50: 3380 nM

## COc1cccc2c1ccc1nc3cccc(C(=O)NC(Cc4ccccc4)CN(C)C)c3nc12 (stereo not drawn)
NCI-H69 [1]
  IC50: 478 nM
NCI-H69 [2]
  Rf: 1.1
NCI-H69 [3]
  IC50: 513 nM

## CN(C)CCNC(=O)c1cccc2nc3ccc4ccc(O)cc4c3nc12
NCI-H69 [1]
  IC50: 86 nM
NCI-H69 [2]
  Rf: 3.3
NCI-H69 [3]
  IC50: 282 nM

## COc1cccc2c1ccc1nc3cccc(C(=O)N[C@@H](CN(C)C)[C@H](C)O)c3nc12
NCI-H69 [1]
  IC50: 19 nM
NCI-H69 [2]
  Rf: 1
NCI-H69 [3]
  IC50: 19 nM

## C#CCOc1cccc2c1ccc1nc3cccc(C(=O)NCCN(C)C)c3nc12
NCI-H69 [1]
  IC50: 40 nM
NCI-H69 [2]
  Rf: 1.5
NCI-H69 [3]
  IC50: 61 nM

## COc1cccc2c1ccc1nc3cccc(C(=O)N[C@@H](CN(C)C)C(C)C)c3nc12
NCI-H69 [1]
  IC50: 21 nM
NCI-H69 [2]
  Rf: 1
NCI-H69 [3]
  IC50: 20 nM

## CN(C)CCNC(=O)c1cccc2nc3ccc4c(N(C)C)cccc4c3nc12
NCI-H69 [1]
  IC50: 778 nM
NCI-H69 [2]
  Rf: 1.2
NCI-H69 [3]
  IC50: 925 nM

## CN(C)CCNC(=O)c1cccc2nc3ccc4c(OCC(=O)O)cccc4c3nc12
NCI-H69 [1]
  IC50: 3840 nM
NCI-H69 [2]
  Rf: >1.3
NCI-H69 [3]
  IC50: > 5000 nM

## COc1ccc2ccc3nc4cccc(C(=O)NCCN(C)C)c4nc3c2c1
NCI-H69 [1]
  IC50: 110 nM
NCI-H69 [2]
  Rf: 1
NCI-H69 [3]
  IC50: 112 nM

## CNS(=O)(=O)c1cccc2c1ccc1nc3cccc(C(=O)NCCN(C)C)c3nc12
NCI-H69 [1]
  IC50: 638 nM
NCI-H69 [2]
  Rf: >7.8
NCI-H69 [3]
  IC50: > 5000 nM

## CSc1cccc2c1ccc1nc3cccc(C(=O)NCCN(C)C)c3nc12
NCI-H69 [1]
  IC50: 121 nM
NCI-H69 [2]
  Rf: 0.8
NCI-H69 [3]
  IC50: 94 nM

## CCC(CN(C)C)NC(=O)c1cccc2nc3ccc4c(OC)cccc4c3nc12 (stereo not drawn)
NCI-H69 [1]
  IC50: 107 nM
NCI-H69 [2]
  Rf: 1.1
NCI-H69 [3]
  IC50: 118 nM

## COC(=O)c1cccc2c1ccc1nc3cccc(C(=O)NCCN(C)C)c3nc12
NCI-H69 [1]
  IC50: 103 nM
NCI-H69 [2]
  Rf: 0.9
NCI-H69 [3]
  IC50: 91 nM

## CC(=O)COc1cccc2c1ccc1nc3cccc(C(=O)NCCN(C)C)c3nc12
NCI-H69 [1]
  IC50: 45 nM
NCI-H69 [2]
  Rf: 3.1
NCI-H69 [3]
  IC50: 138 nM
